Test results from ChEMBL document CHEMBL2346610, “N-Alkyldeoxynojirimycin derivatives with novel terminal tertiary amide substitution for treatment of bovine viral diarrhea virus (BVDV), Dengue, and Tacaribe virus infections” (Bioorg Med Chem Lett, 2013).
Active and inactive are the calls of the source. The rule behind the calls is not given here.

Columns and labels:
[1] = system: Bovine viral diarrhea virus 1; experiment: Antiviral activity against BVDV infected in MDBK cells assessed as reduction of viral yield; format: functional, organism-based; details: Bovine viral diarrhea virus isolates and strains
Summary of the method: (§1)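 Assays were run in MDBK cells. BVDV antiviral activity was measured by virus yield reduction and reported as EC50. Cytotoxicity was measured by MTT assay and reported as CC50.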

[2] = system: Bovine viral diarrhea virus 1; experiment: Reduction of BVDV E2 protein mobility rate infected in MDBK cells at EC50 after 22 hrs by Western blot analysis; format: functional, organism-based
Summary of the method: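 MDBK cells were infected with BVDV at MOI 1 for 1 h, then mock-treated or compound-treated. Cells were harvested 22 h post-infection. Lysates were run on electrophoresis and Western blotted, detecting BVDV E2 glycoprotein and β-actin loading control simultaneously.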

[3] = Cytotoxicity against MDBK cells by MTT assay; format: cell-based, Bos taurus; details: cattle; summary of the method: as §1
[4] = Cytotoxicity against BHK cells by MTT assay; format: cell-based, Mesocricetus auratus; details: hamster
Dengue virus = experiment: Antiviral activity against Dengue virus infected in BHK cells; format: functional, organism-based
[5] = Cytotoxicity against human Huh7.5 cells by MTT assay; format: cell-based, Huh-7
Tacaribe virus = experiment: Antiviral activity against Tacaribe virus infected in human Huh7.5 cells; format: functional, organism-based; details: Mammarenavirus tacaribeense, Huh-7

## OC[C@@H]1[C@@H](O)[C@H](O)[C@@H](O)CN1CCCCCCN(C1CCCCC1)C1CCCCC1
[1]
  EC50: 6.3 µM
[2]
  Activity: Active
[3]
  CC50: > 500 µM

## CC(C)(C)C(=O)N(CCCCCCN1C[C@H](O)[C@@H](O)[C@H](O)[C@H]1CO)C1CCCCCC1
[4]
  CC50: > 500 µM
[1]
  EC50: 0.4 µM
[3]
  CC50: > 500 µM
Dengue virus
  EC50: 0.8 µM
[5]
  CC50: > 500 µM
Tacaribe virus
  EC50: 1 µM

## CC(C)(C)C(=O)N(CCCCCCN1C[C@H](O)[C@@H](O)[C@H](O)[C@H]1CO)C1CCCCCCC1
[4]
  CC50: 208 µM
[1]
  EC50: 0.24 µM
[3]
  CC50: 270 µM
Dengue virus
  EC50: 0.8 µM
[5]
  CC50: 150 µM
Tacaribe virus
  EC50: 0.29 µM

## CC(C)(C)C(=O)N(CCCCCCN1C[C@H](O)[C@@H](O)[C@H](O)[C@H]1CO)C1CCCC1
[4]
  CC50: > 500 µM
[1]
  EC50: 0.85 µM
[3]
  CC50: > 500 µM
Dengue virus
  EC50: 2 µM
[5]
  CC50: > 500 µM
Tacaribe virus
  EC50: 4 µM

## CC(C)(C)C(=O)N(CCCCCCN1C[C@H](O)[C@@H](O)[C@H](O)[C@H]1CO)C1CCC1
[4]
  CC50: > 500 µM
[1]
  EC50: 0.8 µM
[3]
  CC50: > 500 µM
Dengue virus
  EC50: 1.9 µM

## CC(C)(C)C(=O)N(CCCCCCN1C[C@H](O)[C@@H](O)[C@H](O)[C@H]1CO)C1CC1
[4]
  CC50: > 500 µM
[1]
  EC50: 3.75 µM
[2]
  Activity: Active
[3]
  CC50: > 500 µM
Dengue virus
  EC50: 8.8 µM

## CC1CCCCC1NCCCCCCN1C[C@H](O)[C@@H](O)[C@H](O)[C@H]1CO (stereo partly specified)
[1]
  EC50: > 100 µM
[2]
  Activity: inactive
[3]
  CC50: > 500 µM

## CC(=O)N(CCCCCCN1C[C@H](O)[C@@H](O)[C@H](O)[C@H]1CO)C1CCCCC1
[4]
  CC50: > 500 µM
[1]
  EC50: 0.28 µM
[3]
  CC50: > 500 µM
Dengue virus
  EC50: 14 µM
[5]
  CC50: > 500 µM
Tacaribe virus
  EC50: 1 µM

## CC(=O)N(CCCCCCN1C[C@H](O)[C@@H](O)[C@H](O)[C@H]1CO)c1cc(F)ccc1F
[1]
  EC50: 5 µM
[3]
  CC50: > 500 µM

## CC(C)(C)C(=O)N(CCCCCCN1C[C@H](O)[C@@H](O)[C@H](O)[C@H]1CO)C12CC3CC(CC(C3)C1)C2
[4]
  CC50: > 500 µM
[1]
  EC50: 0.21 µM
[3]
  CC50: 420 µM
Dengue virus
  EC50: 1.38 µM
[5]
  CC50: 170 µM
Tacaribe virus
  EC50: 0.21 µM

## CC(C)(C)OC(=O)NCCCCCCN1C[C@H](O)[C@@H](O)[C@H](O)[C@H]1CO
[1]
  EC50: 2.5 µM
[2]
  Activity: Active
[3]
  CC50: > 500 µM

## CC(C)(C)C(=O)N(CCCCCCN1C[C@H](O)[C@@H](O)[C@H](O)[C@H]1CO)C1C2CC3CC(C2)CC1C3 (stereo partly specified)
[4]
  CC50: 192 µM
[1]
  EC50: 0.31 µM
[3]
  CC50: 180 µM
Dengue virus
  EC50: 0.125 µM
[5]
  CC50: 125 µM
Tacaribe virus
  EC50: 0.5 µM

## CC1CCCCC1N(CCCCCCN1C[C@H](O)[C@@H](O)[C@H](O)[C@H]1CO)C(=O)OC(C)(C)C (stereo partly specified)
[4]
  CC50: 230 µM
[1]
  EC50: 0.4 µM
[2]
  Activity: Active
[3]
  CC50: 250 µM
Dengue virus
  EC50: 0.3 µM
[5]
  CC50: 240 µM
Tacaribe virus
  EC50: 0.3 µM

## CC(C)(C)C(=O)N(CCCCCCN1C[C@H](O)[C@@H](O)[C@H](O)[C@H]1CO)c1cc(F)ccc1F
[4]
  CC50: > 500 µM
[1]
  EC50: 0.4 µM
[3]
  CC50: > 500 µM
Dengue virus
  EC50: 5.4 µM
[5]
  CC50: > 500 µM
Tacaribe virus
  EC50: 0.62 µM

## CC(=O)N(CCCCCCN1C[C@H](O)[C@@H](O)[C@H](O)[C@H]1CO)c1ccc(F)cc1F
[1]
  EC50: 6 µM
[2]
  Activity: Active
[3]
  CC50: > 500 µM

## CC1CCCCC1N(CCCCCCN1C[C@H](O)[C@@H](O)[C@H](O)[C@H]1CO)C(=O)C(C)(C)C (stereo partly specified)
[4]
  CC50: > 500 µM
[1]
  EC50: 0.22 µM
[2]
  Activity: Active
[3]
  CC50: > 500 µM
Dengue virus
  EC50: 0.32 µM
[5]
  CC50: 310 µM
Tacaribe virus
  EC50: 0.2 µM

## CC(C)(C)CC(=O)N(CCCCCCN1C[C@H](O)[C@@H](O)[C@H](O)[C@H]1CO)C1CCCCC1
[4]
  CC50: > 500 µM
[1]
  EC50: 0.18 µM
[2]
  Activity: Active
[3]
  CC50: > 500 µM
Dengue virus
  EC50: 1.5 µM
[5]
  CC50: > 500 µM
Tacaribe virus
  EC50: 0.4 µM

## CC(C)(C)C(=O)N(CCCCCCN1C[C@H](O)[C@@H](O)[C@H](O)[C@H]1CO)C1CCCCC1
[4]
  CC50: > 500 µM
[1]
  EC50: 0.2 µM
[2]
  Activity: Active
[3]
  CC50: > 500 µM
Dengue virus
  EC50: 0.28 µM
[5]
  CC50: 500 µM
Tacaribe virus
  EC50: 0.2 µM

## C[C@H]1CCCC[C@@H]1OCCCCCCN1C[C@H](O)[C@@H](O)[C@H](O)[C@H]1CO
[1]
  EC50: 3.3 µM

## CC(C)(C)C(=O)N(CCCCCCN1C[C@H](O)[C@@H](O)[C@H](O)[C@H]1CO)c1ccc(F)cc1F
[4]
  CC50: > 500 µM
[1]
  EC50: 0.25 µM
[2]
  Activity: Active
[3]
  CC50: > 500 µM
Dengue virus
  EC50: 2.2 µM
[5]
  CC50: > 500 µM
Tacaribe virus
  EC50: 2.5 µM
